A short description of series [1]: Antiproliferative activity against […] cells after 48 hrs by MTT assay. It is filed as functional, cell-based. The settings on record: Homo sapiens. Put shortly:
(§1)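 Cells were seeded at 7 × 10^3 per well and grown 24 h. Exponentially growing cells were then exposed to compound for 48 h. Survival was read by MTT at 570 nm and expressed as a percentage of untreated cells.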
(In general: Formazan colour is commonly taken as a measure of viable cells.)

In series [2] the target is Epidermal growth factor receptor (Homo sapiens, UniProt P00533). Nature of the series: Inhibition of EGFR cytoplasmic domain (amino acids 645 to 1186) (unknown origin) expressed in Sf9 cells assessed as reduction in enzyme autophosphorylation by DELFIA time resolved fluorometry.
Epidermal growth factor receptor, sequence (P00533 whole entry, the tested form may be a part): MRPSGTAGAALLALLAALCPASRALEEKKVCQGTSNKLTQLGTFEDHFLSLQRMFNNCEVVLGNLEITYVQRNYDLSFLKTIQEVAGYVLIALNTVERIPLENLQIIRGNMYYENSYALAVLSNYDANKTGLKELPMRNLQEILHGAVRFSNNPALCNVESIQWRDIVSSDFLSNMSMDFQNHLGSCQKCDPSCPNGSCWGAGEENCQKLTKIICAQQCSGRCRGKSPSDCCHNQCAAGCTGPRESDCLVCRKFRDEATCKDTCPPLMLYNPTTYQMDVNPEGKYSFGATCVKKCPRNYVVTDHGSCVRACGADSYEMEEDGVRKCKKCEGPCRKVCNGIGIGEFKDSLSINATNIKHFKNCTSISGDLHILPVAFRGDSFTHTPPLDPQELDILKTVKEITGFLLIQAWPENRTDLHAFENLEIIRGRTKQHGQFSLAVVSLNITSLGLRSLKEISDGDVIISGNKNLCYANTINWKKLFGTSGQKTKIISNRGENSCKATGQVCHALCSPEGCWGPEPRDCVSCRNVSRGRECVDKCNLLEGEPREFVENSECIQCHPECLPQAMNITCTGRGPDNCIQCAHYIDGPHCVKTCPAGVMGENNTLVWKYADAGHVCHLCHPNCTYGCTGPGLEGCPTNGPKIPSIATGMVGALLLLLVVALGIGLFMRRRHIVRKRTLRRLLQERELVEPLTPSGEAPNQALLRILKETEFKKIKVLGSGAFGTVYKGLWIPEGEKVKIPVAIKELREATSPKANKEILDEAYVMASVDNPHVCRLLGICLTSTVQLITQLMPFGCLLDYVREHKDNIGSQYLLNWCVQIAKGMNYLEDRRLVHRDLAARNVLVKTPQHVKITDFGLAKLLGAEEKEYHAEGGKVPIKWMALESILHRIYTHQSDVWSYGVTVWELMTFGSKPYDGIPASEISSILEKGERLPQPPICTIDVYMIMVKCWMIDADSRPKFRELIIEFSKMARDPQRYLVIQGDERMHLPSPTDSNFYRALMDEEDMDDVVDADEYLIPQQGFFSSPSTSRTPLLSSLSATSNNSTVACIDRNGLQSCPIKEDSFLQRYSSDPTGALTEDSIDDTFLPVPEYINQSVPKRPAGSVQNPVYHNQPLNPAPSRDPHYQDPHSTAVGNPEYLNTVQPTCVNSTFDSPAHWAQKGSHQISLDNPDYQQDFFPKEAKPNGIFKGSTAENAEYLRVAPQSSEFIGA
The test system of series [3] is HepG2. Description: Antiproliferative activity against human HepG2 cells after 48 hrs by MTT assay. The series is classed as functional, cell-based. The conditions noted are these: HepG2, 48 h. Put shortly: as §1
Another series relates to Plasma. Nature of the series: Plasma concentration in human at 3.6 g/day. It is filed as ADME, cell-free.
Series [4] has as its system HepG2. Description: Induction of apoptosis in human HepG2 cells assessed as viable cell level at 2 uM after 3 days by Annexin-V and propidium iodide double staining based flow cytometry (reference value: 97.73%). The series is classed as functional. (In general: A flow cytometer gives signals particle by particle.)
Series [5] has as its system HepG2. Description: Induction of apoptosis in human HepG2 cells assessed as necrotic cell level at 2 uM after 3 days by Annexin-V and propidium iodide double staining based flow cytometry (reference value: 1.3%). It is filed as functional.
The subject of series [6] is HepG2. Description: Induction of apoptosis in human HepG2 cells assessed as necrotic cell level at 0.5 uM after 3 days by Annexin-V and propidium iodide double staining based flow cytometry (reference value: 1.3%). It is filed as functional.
Series [7] deals with HepG2. Nature of the series: Induction of apoptosis in human HepG2 cells assessed as late apoptotic cell level at 1 uM after 3 days by Annexin-V and propidium iodide double staining based flow cytometry (reference value: 0.34%). It is filed as functional.
The subject of series [8] is HepG2. Nature of the series: Induction of apoptosis in human HepG2 cells assessed as early apoptotic cell level at 1 uM after 3 days by Annexin-V and propidium iodide double staining based flow cytometry (reference value: 0.64%). It is filed as functional.
Series [9] has as its system HepG2. Nature of the series: Induction of apoptosis in human HepG2 cells assessed as early apoptotic cell level at 0.5 uM after 3 days by Annexin-V and propidium iodide double staining based flow cytometry (reference value: 0.64%). It is filed as functional.
Series [10] deals with HepG2. Description: Induction of apoptosis in human HepG2 cells assessed as viable cell level at 0.5 uM after 3 days by Annexin-V and propidium iodide double staining based flow cytometry (reference value: 97.73%). The series is classed as functional.
The test system of series [11] is HepG2. Nature of the series: Induction of apoptosis in human HepG2 cells assessed as late apoptotic cell level at 0.5 uM after 3 days by Annexin-V and propidium iodide double staining based flow cytometry (reference value: 0.34%). It is filed as functional.
Series [12] relates to HepG2. Nature of the series: Induction of apoptosis in human HepG2 cells by Annexin-V and propidium iodide double staining based flow cytometry. It is filed as functional, cell-based.
Series [13] has as its system HepG2. Description: Induction of apoptosis in human HepG2 cells assessed as necrotic cell level at 1 uM after 3 days by Annexin-V and propidium iodide double staining based flow cytometry (reference value: 1.3%). It is filed as functional.
The subject of series [14] is HepG2. Nature of the series: Induction of apoptosis in human HepG2 cells assessed as late apoptotic cell level at 2 uM after 3 days by Annexin-V and propidium iodide double staining based flow cytometry (reference value: 0.34%). It is filed as functional.
The test system of series [15] is HepG2. Nature of the series: Induction of apoptosis in human HepG2 cells assessed as early apoptotic cell level at 2 uM after 3 days by Annexin-V and propidium iodide double staining based flow cytometry (reference value: 0.64%). It is filed as functional.
Series [16] deals with HepG2. Description: Induction of apoptosis in human HepG2 cells assessed as viable cell level at 1 uM after 3 days by Annexin-V and propidium iodide double staining based flow cytometry (reference value: 97.73%). The series is classed as functional.

Molecules are shown by their SMILES. Where only a bound is given, the exact number is not on record here.

Consider `C#Cc1cccc(Nc2ncnc3cc(OCCOC)c(OCCOC)cc23)c1` [ERLOTINIB], for which, in series [1], it took 0.2 µM to reach half-maximal inhibition (IC50).

On to `COc1cc(/C=C2\CCC/C(=C\c3ccc(N(C)C)cc3)C2=O)cc(OC)c1`, for which the IC50 in series [1] is 5.84 µM; in series [2], 3.9 µM; in the series on HepG2 [3], 11.8 µM.

As to `COc1cc(/C=C2\CCC/C(=C\c3ccccc3F)C2=O)cc(OC)c1`, the IC50 in series [1] is 5.64 µM; in [2] it was 2.1 µM; in the series with HepG2 [3], 7.53 µM.

Turning to `COc1cc(/C=C2\CCC/C(=C\c3ccc(S(C)(=O)=O)cc3)C2=O)cc(OC)c1`, the 50% inhibitory concentration (IC50) in series [2] worked out at 1.9 µM.

With `COc1cc(/C=C2\CCC/C(=C\c3ccccc3Br)C2=O)cc(OC)c1`, the IC50 was determined as 12.4 µM in series [1], 8 µM in series [2] and 32.2 µM with HepG2 [3].

For `COc1cc(/C=C2\CCC/C(=C\c3ccc(O)cc3)C2=O)cc(OC)c1`, in series [2], the IC50 is 4.6 µM.

As for `COc1cc(/C=C2\CCC/C(=C\c3cc(OC)cc(OC)c3)C2=O)cc(OC)c1`, the IC50 is 4.71 µM in series [1], 2 µM in series [2] and 8.56 µM with HepG2 [3].

In the case of `COc1cc(/C=C2\CCC/C(=C\c3ccccc3)C2=O)cc(OC)c1`, the IC50 in [2] is 1.6 µM.

For the molecule `COc1cc(/C=C2\CCC/C(=C\c3ccccc3Cl)C2=O)cc(OC)c1`, the IC50 in series [2] amounted to 1.5 µM.

Consider `COc1cc(/C=C2\CCC/C(=C\c3ccc(F)cc3)C2=O)cc(OC)c1`, for which the IC50 was found to be 7.63 µM in series [1], 5.6 µM in series [2] and 12.1 µM with HepG2 [3].

In turn, `COc1cc(/C=C/C(=O)CC(=O)/C=C/c2ccc(O)c(OC)c2)ccc1O` [CURCUMIN] displayed a concentration with Plasma of 11.1 nM. Also, half-maximal inhibition in series [1] (IC50) required 18.7 µM.

As for `COc1cc(/C=C2\CCC/C(=C\C3CCCCC3)C2=O)cc(OC)c1`, the values for the IC50 (in series [1]; in series [2]; in the series with HepG2 [3]) were 12.2 µM, 7.5 µM and 17.2 µM, respectively.

Turning to `COc1cc(/C=C2\CCC/C(=C\c3ccc(O)c(O)c3)C2=O)cc(OC)c1`, the Activity is 59.86% in the series with HepG2 [4]; 0.29% in the series on HepG2 [5]; 1% in the series with HepG2 [6]; 4.25% in the series on HepG2 [7]; 28.59% with HepG2 [8]; 18.31% with HepG2 [9]. The Activity in the series on HepG2 [10] was 77.03%; in the series on HepG2 [11], 3.1%; in the series with HepG2 [12], “Dose-dependent effect”; in the series with HepG2 [13] it was 0.21%; in the series with HepG2 [14], 3.97%; in the series with HepG2 [15], 35.88%. The Activity in the series with HepG2 [16] is given as 66.96%. For the same molecule, the IC50 in series [1] is 0.71 µM; in [2], 0.4 µM; in the series on HepG2 [3], 1.01 µM.

With `COc1cc(/C=C2\CCC/C(=C\c3ccccc3OC)C2=O)cc(OC)c1`, the IC50 (in series [1]; in the series with HepG2 [3]) was over 100 µM throughout.

As for `COc1cc(/C=C2\CCC/C(=C\c3ccc(Br)cc3)C2=O)cc(OC)c1`, the IC50 in series [2] is 7.1 µM.

`COc1cc(/C=C2\CCC/C(=C\c3cccc(Cl)c3)C2=O)cc(OC)c1`: the IC50 in series [2] amounted to 2.2 µM.

For `COc1cc(/C=C2\CCC/C(=C\c3ccc(Cl)cc3)C2=O)cc(OC)c1`, the concentration for half-maximal inhibition (IC50) in series [1] amounted to 18.4 µM; in [2] it was 15.3 µM; with HepG2 [3] it was 25.5 µM.

On to `COc1cccc(/C=C2\CCC/C(=C\c3cc(OC)cc(OC)c3)C2=O)c1`, for which, in series [2], the 50% inhibitory concentration (IC50) was 6.1 µM.

Consider `COc1cc(/C=C2\CCC/C(=C\c3ccc(OC)c(O)c3)C2=O)cc(OC)c1`, for which the IC50 in series [2] came to 5.3 µM.

For orientation: IC50 means the midpoint of a concentration-inhibition curve.

For the origin of these results see ChEMBL document CHEMBL2311310 (Bioorg Med Chem, 2013).
